pIC50: −log10 of the molar value.
The molecules below were run on Trypanosoma brucei (assay: Trypanocidal activity against bloodstream form of Trypanosoma brucei 221 assessed as inhibition of parasite growth incubated for 48 hrs followed by resazurin addition and measured after 16 hrs by resazurin assay).
Format: functional, organism-based
How it was run: (§1)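 Bloodstream-form T. brucei were cultured in vitro at pH 7.4. Growth inhibition was expressed as IC50 and IC90, the concentrations that inhibit parasite growth by 50% and 90%. Values are the mean of triplicate experiments ± SEM.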
Molecule CC(C)C[C@@H]1NC2(CCCCCC2)C(=O)N(CC(=O)NO)C1=O has a pIC50 of 7.00.

What follows are molecules tested on Trypanosoma brucei (assay: Trypanocidal activity against bloodstream form of Trypanosoma brucei assessed as inhibition of parasite growth).
Format: functional, organism-based
How it was run: as §1
With CCCC1(c2ccccc2)C(=O)N(CC(=O)NO)C(=O)CN1C (stereo not drawn) the pIC50 was 5.75.
CCCN1CC(=O)N(CC(=O)NO)C(=O)C1(C)c1ccccc1 (stereo not drawn) was tested, and the pIC50 was 6.33.
Molecule CCCCN1CC(=O)N(CC(=O)NO)C(=O)C1(C)c1ccccc1 (stereo not drawn) has a pIC50 of 6.20.
CN1CC(=O)N(CC(=O)NO)C(=O)C1(C)c1ccccc1 (stereo not drawn) gave a pIC50 of 6.23.
CC1(c2ccc([N+](=O)[O-])cc2)NCC(=O)N(CC(=O)NO)C1=O (stereo not drawn) gave a pIC50 of 4.93.
In the case of CC1(c2ccc(F)cc2)NCC(=O)N(CC(=O)NO)C1=O (stereo not drawn), the pIC50 was 4.72.
Work on CN1CC(=O)N(CC(=O)NO)C(=O)C1(C)c1ccc(F)cc1 (stereo not drawn) yielded a pIC50 of 5.09.
CN1CC(=O)N(CC(=O)NO)C(=O)C1(C)c1ccc([N+](=O)[O-])cc1 (stereo not drawn) was tested, and the pIC50 was 5.91.
With CCCCC1(c2ccccc2)NCC(=O)N(CC(=O)NO)C1=O (stereo not drawn) the pIC50 was 5.76.
CC1(c2ccccc2)NCC(=O)N(CC(=O)NO)C1=O (stereo not drawn) showed a pIC50 of 5.16.
In the case of CCCC1(c2ccccc2)NCC(=O)N(CC(=O)NO)C1=O (stereo not drawn), the pIC50 was 5.14.
Work on CCCCC1(c2ccccc2)C(=O)N(CC(=O)NO)C(=O)CN1C (stereo not drawn) yielded a pIC50 of 5.58.
